Counter-ions that a name gives are not always drawn. Active and inactive are the calls of the source. The rule behind the calls is not given here.
Columns and labels:
HeLa [1] = assay: Effect on total ERK2 level in human HeLa cells preincubated for 30 mins prior to EGF stimulation by Western blotting; assay type: functional, cell-based
Method in brief: (§1)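 Cells preincubated 30 min with vehicle, AG1478 or compound, then treated with EGF for 10 min. Lysed on ice 15 min in Tris-HCl pH 7.5/NaCl/NP-40/EDTA buffer with protease inhibitors, cleared at 14000g for 30 min at 4 °C. Equal extract amounts run on SDS-PAGE and blotted to PVDF. Probed for phospho-EGFR, phospho-ERK and phospho-JNK, then reprobed for total ERK and JNK.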

[2] = molecular target: HIF-1alpha (Homo sapiens); assay: Inhibition of HIF1alpha activation in human HeLa cells stimulated with deferoxamine by luciferase reporter gene assay
[3] = molecular target: beta-catenin (Homo sapiens); assay: Inhibition of beta-catenin activation in human SW480 cells by luciferase reporter gene assay
[4] = molecular target: T1, Epidermal growth factor receptor (Homo sapiens, UniProt P00533); assay: Inhibition of EGFR-induced AP1 activation in human HeLa cells preincubated for 1 hr prior to EGF stimulation by luciferase reporter gene assay; assay type: cell-based
T1 sequence (P00533 whole entry): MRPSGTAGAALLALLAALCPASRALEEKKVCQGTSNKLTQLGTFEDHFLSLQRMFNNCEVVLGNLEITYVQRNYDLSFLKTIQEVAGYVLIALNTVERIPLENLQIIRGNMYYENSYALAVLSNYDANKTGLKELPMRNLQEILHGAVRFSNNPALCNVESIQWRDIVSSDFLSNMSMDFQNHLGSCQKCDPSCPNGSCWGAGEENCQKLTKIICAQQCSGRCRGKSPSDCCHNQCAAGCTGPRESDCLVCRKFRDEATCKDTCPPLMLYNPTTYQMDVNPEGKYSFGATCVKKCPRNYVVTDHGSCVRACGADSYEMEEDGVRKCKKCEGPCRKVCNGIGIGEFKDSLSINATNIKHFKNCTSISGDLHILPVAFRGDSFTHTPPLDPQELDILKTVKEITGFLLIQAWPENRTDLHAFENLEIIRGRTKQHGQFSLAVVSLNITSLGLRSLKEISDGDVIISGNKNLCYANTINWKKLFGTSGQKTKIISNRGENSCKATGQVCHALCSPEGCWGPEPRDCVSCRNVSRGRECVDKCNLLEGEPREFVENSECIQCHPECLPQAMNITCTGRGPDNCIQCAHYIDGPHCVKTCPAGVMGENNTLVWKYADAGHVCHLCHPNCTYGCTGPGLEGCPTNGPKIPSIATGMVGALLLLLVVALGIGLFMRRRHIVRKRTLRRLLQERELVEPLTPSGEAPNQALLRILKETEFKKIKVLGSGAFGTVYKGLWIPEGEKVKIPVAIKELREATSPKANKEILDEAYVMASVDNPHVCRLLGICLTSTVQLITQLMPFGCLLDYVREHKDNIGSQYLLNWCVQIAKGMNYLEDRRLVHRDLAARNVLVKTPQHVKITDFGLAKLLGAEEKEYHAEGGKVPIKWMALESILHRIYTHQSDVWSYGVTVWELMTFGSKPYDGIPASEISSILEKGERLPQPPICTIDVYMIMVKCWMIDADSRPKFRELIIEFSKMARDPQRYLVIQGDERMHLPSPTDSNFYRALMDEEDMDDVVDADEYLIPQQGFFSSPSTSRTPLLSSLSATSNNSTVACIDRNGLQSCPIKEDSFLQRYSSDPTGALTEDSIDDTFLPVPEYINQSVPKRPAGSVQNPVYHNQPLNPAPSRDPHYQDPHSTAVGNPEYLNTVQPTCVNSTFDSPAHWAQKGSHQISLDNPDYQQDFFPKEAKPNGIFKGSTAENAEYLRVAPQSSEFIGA

A549 = assay: Antitumor activity against human A549 cells after 72 hrs by SRB assay; assay type: functional; details: A549, 72 h; for CC50: read-out: LC50 (the source's name)
Method in brief: (§2)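 Cells kept in RPMI with 10% fetal calf serum, 2 mM L-glutamine, penicillin/streptomycin, 37 °C, 5% CO2. Triplicate cultures exposed 72 h to 10 concentrations from 10 to 0.0026 μg/mL. Fixed in 1% glutaraldehyde, stained with 0.4% SRB for 30 min, dye extracted in 10 mM Trizma base, absorbance at 490 nm. Doxorubicin positive control. GI50, TGI and LC50 interpolated from nonlinear-regression dose-response curves (mean ± SD).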

[5] = molecular target: T1, Epidermal growth factor receptor; assay: Inhibition of EGFR autophosphorylation in human HeLa cells preincubated for 30 mins prior to EGF stimulation by Western blotting; assay type: cell-based; method in brief: as §1
HeLa [6] = assay: Effect on total JNK1 level in human HeLa cells preincubated for 30 mins prior to EGF stimulation by Western blotting; assay type: functional, cell-based; method in brief: as §1
[7] = molecular target: T1, Epidermal growth factor receptor; assay: Inhibition of EGFR-induced ERK phosphorylation in human HeLa cells preincubated for 30 mins prior to EGF stimulation by Western blotting; assay type: cell-based; method in brief: as §1
HT-29 = assay: Antitumor activity against human HT-29 cells after 72 hrs by SRB assay; assay type: functional; details: HT-29, 72 h; method in brief: as §2
MDA-MB-231 = assay: Antitumor activity against human MDA-MB-231 cells after 72 hrs by SRB assay; assay type: functional; details: MDA-MB-231, 72 h; method in brief: as §2
[8] = molecular target: T1, Epidermal growth factor receptor; assay: Inhibition of EGFR-induced JNK1 phosphorylation in human HeLa cells preincubated for 30 mins prior to EGF stimulation by Western blotting; assay type: cell-based; method in brief: as §1
[9] = molecular target: T1, Epidermal growth factor receptor; assay: Inhibition of EGFR-induced ERK phosphorylation in human HeLa cells preincubated for 4 hrs prior to EGF stimulation by Western blotting; assay type: cell-based
Method in brief: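 Cells preincubated 4 h with vehicle, AG1478 or compound before a 10 min EGF treatment. Lysates cleared at 14000g for 30 min at 4 °C, resolved by SDS-PAGE and blotted to PVDF. Probed for phospho-ERK and reprobed for total ERK.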

## C/C=C(\C)C(O[C@@H]1O[C@H](CO)[C@@H](O)[C@H](O)[C@H]1O)C(C)/C=C(C)/C=C/CC(C)/C=C/c1oc(OC)c(C)c(=O)c1C (some centres not stated)
HeLa [1]
  Activity: inactive
[2]
  IC50: 60 nM
[3]
  IC50: 170 nM
[4]
  IC50: 160 nM
A549
  GI50: 530 nM
  TGI: 760 nM
  CC50: 1160 nM
[5]
  inhibition: inactive
HeLa [6]
  Activity: inactive
[7]
  inhibition: inactive
HT-29
  LC50: 240 nM
MDA-MB-231
  GI50: 500 nM
  LC50 (concentration killing 50% of cells): 1010 nM
  TGI: 690 nM

## C/C=C(\C)C(O)C(C)/C=C(C)/C=C/CC(C)/C=C/c1oc(OC)c(CC)c(=O)c1C (configuration not stated)
HeLa [1]
  Activity: inactive
A549
  GI50: 18600 nM
  TGI: > 22000 nM
  CC50: > 22000 nM
[5]
  inhibition: inactive
[8]
  inhibition: Active
HeLa [6]
  Activity: inactive
[7]
  inhibition: inactive
HT-29
  GI50: 21500 nM
  LC50: > 22000 nM
  TGI: > 22000 nM
MDA-MB-231
  GI50: > 22000 nM
  LC50 (concentration killing 50% of cells): > 22000 nM
  TGI: > 22000 nM

## COc1cc2ncnc(Nc3cccc(Cl)c3)c2cc1OC
[5]
  inhibition: Active

## C/C=C(\C)C(O[C@@H]1O[C@H](CO)[C@@H](O)[C@H](O)[C@H]1O)C(C)/C=C(C)/C=C/CC(C)/C=C/c1oc(OC)c(CC)c(=O)c1C (some centres not stated)
A549
  GI50: 280 nM
  TGI: 520 nM
  CC50: 1080 nM
HT-29
  GI50: 380 nM
  LC50: 4680 nM
  TGI: 1230 nM
MDA-MB-231
  GI50: 240 nM
  LC50 (concentration killing 50% of cells): 820 nM
  TGI: 430 nM

## C/C=C(\C)[C@H](O)[C@H](C)/C=C(C)/C=C/CC(C)/C=C/c1oc(OC)c(C)c(=O)c1C (some centres not stated)
[9]
  inhibition: Active
HeLa [1]
  Activity: inactive
[2]
  IC50: 470 nM
[3]
  IC50: 660 nM
[4]
  IC50: < 7 nM
A549
  GI50: 5000 nM
  TGI: 13500 nM
  CC50: > 22000 nM
[5]
  inhibition: inactive
HeLa [6]
  Activity: inactive
[7]
  inhibition: Active
HT-29
  GI50: 10800 nM
  LC50: 11500 nM
  TGI: 10800 nM
MDA-MB-231
  GI50: 10500 nM
  LC50 (concentration killing 50% of cells): > 22000 nM
  TGI: > 22000 nM

## COc1cccc2c1C(=O)c1c(O)c3c(c(O)c1C2=O)C[C@@](O)(C(=O)CO)C[C@@H]3O[C@H]1C[C@H](N)[C@H](O)[C@H](C)O1 [DOXORUBICIN HYDROCHLORIDE]
A549
  GI50: 60 nM
  TGI: 200 nM
  CC50: 590 nM
HT-29
  GI50: 150 nM
  TGI: 180 nM
MDA-MB-231
  GI50: 90 nM
  TGI: 180 nM

From ChEMBL document CHEMBL1817613, “Antitumor actinopyranones produced by Streptomyces albus POR-04-15-053 isolated from a marine sediment” (J Nat Prod, 2011)
